Assay outcomes (PubChem)
B2AR ag: agonists of human beta-2 adrenergic receptor inducing internalization; P07550; Am2.2-beta2AR cells, FAP receptor internalization, flow cytometry; response, % (no concentration beside the values); hit rate 0.43% among 340,000;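 active = response above a set limit, near 3 SD of response in nonfluorescent compounds, cut at about 42% in these data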
XBP1 UPR activ: activators of adaptive arm of unfolded protein response (XBP1); activation, % at 20 µM; CHO-XBP1 luciferase reporter, IRE1-XBP1 UPR activation, luminescence; percent of tunicamycin response, DMSO as zero; hit rate 0.33% among 330,000;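 active = versus positive control, 20 µM dose yields 30% or more activation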
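Assay system: IRE1-XBP1 luciferase reporter CHO line. Input: 1000 cells/well. Buffer or medium: F12 with 10% serum. Doses: 20 µM, 1% DMSO. Times: overnight seeding at 37 °C, 6 h compound treatment at 37 °C. Technique: Steady-Glo luciferase glow luminescence, 10 min after reagent addition.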
CHOP UPR activ: apoptotic UPR (CHOP) activation; activation, % at 10 µM; CHO-CHOP luciferase reporter, luminescence; percent of tunicamycin response over DMSO baseline; AID 449763; hit rate 0.34% among 330,000;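 active = at 10 µM dose, activation of 40% or more, normalized to positive control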
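Assay system: CHO-CHOP cells, stable luciferase reporter of PERK-eIF2a-CHOP signalling / Buffer or medium: F12 plus 10% serum / Compound dosing: one dose, 10 µM in 0.5% DMSO / Times: 6 h compound treatment, 37 °C / Technique: luciferase luminescence / Read-out: % reporter activation, DMSO baseline versus tunicamycin full activation / Benchmarks: tunicamycin and DMSO controls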
CHOP inh: CHOP inhibition in unfolded protein response | hit rate 3.8% among 220,000 | inhibition, % at 10 µM | AID 2732 | CHO-K1 CHOP-promoter luciferase, tunicamycin-induced, 15-18 h;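 active = compounds that reduced the stress-induced luciferase reporter signal by more than about 70% of percent inhibition, limit read from the data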
pCIP destab: lowers stability of the mouse p/CIP coactivator protein; F442A p/CIP-EGFP cells, EGFP fluorescence, 16 h; hit rate 0.01% among 290,000; decrease of EGFP signal, % at 10 µM;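 active = EGFP signal decrease of at least 30% at 10 µM or well 3 SD below plate mean, unless failing retest; inactive = the rest, including hits failing retest or dose response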
Dynein transport: blocks dynein driven cargo transport along microtubules; z-score, hits read low; AID 1381; hit rate 0.47% among 220,000; 3617.4 mouse cells, GR-EGFP nuclear translocation imaging; test concentration mostly 20 µM; stimulated with dexamethasone, 1 µM; stronger effect = lower value;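 active = plate z-score of nuclear minus cytoplasmic receptor signal below a set negative limit, without overly bright fluorescence or cell loss, cut at about -3.5 in these data, passing the limit was not always enough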;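 note: z-score of nuclear minus cytoplasmic ring GR-EGFP intensity difference per well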
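Medium: Induction medium lacking tetracycline, stripped serum | Probe or stimulus: 1.0 µM final dexamethasone stimulus | Schedule: 48 h induction, then 1 h compound, then 30 min agonist, 37 °C | Signal: Automated 10x imaging of fixed Hoechst-stained cells | Evaluation: Per-cell GR-EGFP intensity, nucleus versus surrounding cytoplasmic ring, well-averaged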
A number is an active result. Only a selection was taken, and hits are over-represented in it overall.

O=[N+]([O-])c1cc(S(=O)(=O)Nc2ccccc2)ccc1NCc1ccccc1 was read as B2AR ag inactive, XBP1 UPR activ inactive, CHOP UPR activ inactive, CHOP inh 92, pCIP destab inactive and Dynein transport inactive.
`CCOc1ccc(CCNC(=O)c2ccc(S(=O)(=O)N3CCCC3)cc2)cc1OCC` gave B2AR ag inactive, XBP1 UPR activ inactive and CHOP UPR activ inactive.
For O=C(N1CCCCC1)N1CCN(C(c2ccccc2)c2ccccc2)CC1 the results were B2AR ag inactive, XBP1 UPR activ inactive, CHOP UPR activ inactive, CHOP inh 83, pCIP destab inactive and Dynein transport inactive.
Screening Cc1cc(/C=N\NC(=O)CC(=O)NC2CCCCC2)c(C)n1-c1ccc(Cl)c(Cl)c1 returned B2AR ag 56, XBP1 UPR activ inactive, CHOP UPR activ inactive, CHOP inh inactive, pCIP destab inactive and Dynein transport inactive.
`Cc1ccc(N=N/C(=C\O)C(=O)c2ccncc2)cc1` gave B2AR ag inactive, XBP1 UPR activ inactive, CHOP UPR activ inactive, CHOP inh 88.6, pCIP destab inactive and Dynein transport inactive.
Fc1ccc(-c2csc(NC(=S)Nc3ccccc3)n2)cc1 was read as B2AR ag inactive, XBP1 UPR activ inactive, CHOP UPR activ inactive and pCIP destab inactive.
Cc1nc2ccccc2n1CCc1nc2c3ccccc3nc(=S)n2[nH]1 was read as B2AR ag inactive, XBP1 UPR activ inactive, CHOP UPR activ inactive, CHOP inh inactive, pCIP destab inactive and Dynein transport inactive.
Cc1cc(C)c2c(=O)n(CC(=O)Nc3ccc(Br)c(C)c3)sc2n1 was read as B2AR ag inactive, XBP1 UPR activ inactive, CHOP UPR activ inactive, CHOP inh inactive, pCIP destab inactive and Dynein transport inactive.
CCOC(=O)C(CN1CCCC1)c1ccccc1 (stereo unspecified) was read as B2AR ag inactive, XBP1 UPR activ inactive and CHOP UPR activ inactive.
Screening O=C(O)CSc1nnc(NC(=O)CN2CCOCC2)s1 returned B2AR ag inactive, XBP1 UPR activ inactive, CHOP UPR activ inactive and pCIP destab inactive.
For CC(C)N1CCc2c(sc(NC(=O)c3cc4cc([N+](=O)[O-])ccc4s3)c2C(N)=O)C1 the results were B2AR ag inactive, XBP1 UPR activ inactive, CHOP UPR activ inactive, CHOP inh 77.9, pCIP destab inactive and Dynein transport inactive.
`COCCn1c(SCC(=O)c2c(N)n(C3CC3)c(=O)[nH]c2=O)nnc1-c1ccc(Cl)cc1` gave B2AR ag inactive, XBP1 UPR activ inactive and CHOP UPR activ inactive.
`CCN1C[C@@H]2[C@@H]3C(=O)N(C)C(=O)[C@@H]3[C@](Cc3ccccc3)(C1=O)N2C(=O)c1ccc(Cl)cc1` gave B2AR ag inactive.
Screening CCN(CC)c1ccc2cc(-c3nnc(-c4ccc(Br)cc4)o3)c(=O)oc2c1 returned Dynein transport -5.7.
Screening Cc1cc(NC(=O)CCCSc2nc(-c3ccco3)cc(C(F)(F)F)n2)no1 returned B2AR ag inactive, XBP1 UPR activ inactive, CHOP UPR activ inactive, CHOP inh 88, pCIP destab inactive and Dynein transport inactive.
For O=C(N/N=C/c1cc(Cl)ccc1O)c1ccncc1 the results were B2AR ag inactive, XBP1 UPR activ inactive, CHOP UPR activ inactive, CHOP inh 72.5, pCIP destab inactive and Dynein transport inactive.
For COc1cc(NC(C)=O)ccc1-c1cc2ccccc2oc1=O the results were B2AR ag inactive, XBP1 UPR activ inactive, CHOP UPR activ inactive, CHOP inh inactive, pCIP destab inactive and Dynein transport inactive.
For Cc1cccc(-c2noc(CN(C(=O)/C=C/c3ccccc3Cl)C(C)C)n2)c1 the results were B2AR ag inactive, XBP1 UPR activ inactive, CHOP UPR activ inactive, CHOP inh inactive, pCIP destab inactive and Dynein transport inactive.
For Cc1cccc(NC(=O)CSc2nnc(Cn3nnc(-c4ccccc4)n3)n2-c2ccccc2)c1 the results were B2AR ag inactive, XBP1 UPR activ inactive, CHOP UPR activ inactive, CHOP inh 78.1, pCIP destab inactive and Dynein transport inactive.
Screening CCc1ccccc1OCC(=O)OCC(=O)N1CC(=O)Nc2ccccc21 returned B2AR ag inactive, XBP1 UPR activ inactive, CHOP UPR activ inactive, CHOP inh inactive, pCIP destab inactive and Dynein transport inactive.
For CN1C(=O)C2(OCC(COc3ccc(Cl)cc3)O2)c2ccccc21 (stereo unspecified) the results were B2AR ag inactive, XBP1 UPR activ inactive, CHOP UPR activ inactive, CHOP inh 81, pCIP destab inactive and Dynein transport inactive.
For O=C(Cc1csc(-c2ccccc2)n1)Nc1ccc(C(F)(F)F)cc1 the results were B2AR ag inactive, XBP1 UPR activ inactive, CHOP UPR activ inactive, CHOP inh 82.6, pCIP destab inactive and Dynein transport inactive.
For COc1ccc(-n2nc(C(=O)Nc3nc4ccc(OC)cc4s3)c3ccccc3c2=O)c(OC)c1 the results were XBP1 UPR activ inactive, CHOP UPR activ inactive, CHOP inh 88, pCIP destab inactive and Dynein transport inactive.
Screening CCOC(=O)c1cnc2cc3c(cn2c1=O)CCCC3 returned B2AR ag inactive, XBP1 UPR activ inactive, CHOP UPR activ inactive, CHOP inh inactive, pCIP destab inactive and Dynein transport inactive.
COc1ccc(CC(=O)Nc2ccc(-c3noc(-c4cc(OC)c(OC)c(OC)c4)n3)cc2)cc1 was read as B2AR ag inactive, XBP1 UPR activ inactive, CHOP UPR activ inactive, CHOP inh inactive, pCIP destab inactive and Dynein transport inactive.
For CCOC(=O)c1cc(-c2ccccc2)n(Cc2cc(CC)no2)n1 the results were B2AR ag inactive, XBP1 UPR activ inactive and CHOP UPR activ inactive.
O=C1C(=C(I)I)c2ccccc2-c2ccccc21 was read as B2AR ag 76.
`O=S(=O)(c1ccc(N2CCC(c3ccc(Cl)cc3)=N2)cc1)N(CCO)CCO` gave B2AR ag inactive, XBP1 UPR activ inactive, CHOP UPR activ inactive, CHOP inh inactive, pCIP destab inactive and Dynein transport inactive.
`O=S(=O)(Nc1ccc(-c2ccc3nncn3n2)cc1)c1cccc(F)c1` gave B2AR ag inactive, XBP1 UPR activ inactive and CHOP UPR activ inactive.
C=CCn1c(SCC(=O)c2[nH]c(C)c(C(=O)OCC)c2C)nc2scc(-c3ccccc3)c2c1=O was read as B2AR ag inactive, XBP1 UPR activ inactive, CHOP UPR activ inactive, CHOP inh 88, pCIP destab inactive and Dynein transport inactive.
